Test [1] concerns Bacillus spizizenii. In words: Antibacterial activity against Bacillus subtilis ATCC 6633 at 30 ug/disk after 12 hrs by paper disk diffusion assay. As to conditions: for zone of inhibition at 30 µg/disc: ATCC 6633, 12 h, read-out: DIZ. The test is classed as functional. Put shortly: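 Test compounds dissolved in MeOH and applied to paper disks at 30 μg/disk against Bacillus subtilis. Read-out is the diameter of the zone of complete growth inhibition.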
Background: In agar diffusion tests the substance spreads into inoculated agar from a disc or well.

Test [2] relates to Micrococcus luteus. In words: Antibacterial activity against Micrococcus luteus ATCC 9341 after 24 hrs by broth microdilution method. The test is classed as functional. The note with it: ATCC 9341, 24 h. (Broth dilution looks for growth in wells or tubes with falling amounts of substance.)
In test [3] the test system is Serratia marcescens. In words: Antibacterial activity against Serratia marcescens ATCC 13880 after 24 hrs by broth microdilution method. The test is classed as functional. The note with it: ATCC 13880, 24 h.
Test [4] deals with Staphylococcus aureus. In words: Antibacterial activity against Staphylococcus aureus ATCC 29213 after 24 hrs by broth microdilution method. The test is classed as functional. As to conditions: ATCC 29213, 24 h.
Test [5] concerns Enterococcus faecalis. In words: Antibacterial activity against Enterococcus faecalis ATCC 29212 after 24 hrs by broth microdilution method. The note with it: ATCC 29212, 24 h. The class given is functional.
Test [6] in a line: Inhibition of Escherichia coli RNA polymerase after 1 hr by fluorescence assay. Put shortly: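 Assay uses E. coli RNA polymerase. IC50 is taken from three independent dose–response curves, each point measured in duplicate, and reported as mean ± SEM.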
Test [7] concerns Bacillus spizizenii. In words: Antibacterial activity against Bacillus subtilis ATCC 6633 after 24 hrs by broth microdilution method. The class given is functional. As to conditions: ATCC 6633, 24 h.
In test [8] the test system is Candida albicans. In words: Antifungal activity against Candida albicans ATCC 10231 after 48 hrs by broth microdilution method. The class given is functional. The note with it: ATCC 10231, 48 h.
The subject of test [9] is Pseudomonas aeruginosa. In words: Antibacterial activity against Pseudomonas aeruginosa ATCC 27853 after 24 hrs by broth microdilution method. The class given is functional. The note with it: ATCC 27853, 24 h.
In test [10] the test system is Escherichia coli. In words: Antibacterial activity against Escherichia coli ATCC 25922 after 24 hrs by broth microdilution method. The test is classed as functional. The note with it: ATCC 25922, 24 h.

In brackets after ≈: the same amount, converted by molar mass. Activity calls are given as the source filed them. The rule behind the calls is not given here.

The source of these data is ChEMBL document CHEMBL2321743, “Novel hybrid-type antimicrobial agents targeting the switch region of bacterial RNA polymerase” (ACS Med Chem Lett, 2013).

`C=CCCCC(=O)c1c(O)cc(C)oc1=O`: the zone of inhibition at 30 µg/disc in test [1] amounted to 9 mm.
For `Cc1cc(O)c(C(=O)NCCCCCCC(=O)Nc2c3sscc-3[nH]c2=O)c(=O)o1`, in [1], the “diameter of the inhibition zone (DIZ)” value was “Active”.
Usually MIC stands for the least concentration at which growth counts as inhibited. Broadly, the IC50 is the concentration at which inhibition is half-maximal. On to `CO[C@H]1/C=C/O[C@@]2(C)Oc3c(C)c(O)c4c(O)c(c(/C=N/N5CCN(C)CC5)c(O)c4c3C2=O)NC(=O)/C(C)=C\C=C\[C@H](C)[C@H](O)[C@@H](C)[C@@H](O)[C@@H](C)[C@H](OC(C)=O)[C@@H]1C` [RIFAMPIN], for which the MIC is at most 0.125 µg/mL in test [2]; 32 µg/mL (≈ 38.9 µM) in test [3]; 0.5 µg/mL (≈ 0.608 µM) in test [4]; 1 µg/mL (≈ 1.22 µM) in test [5]; at most 0.125 µg/mL in [7]; at least 256 µg/mL in [8]. Moreover, the MIC in test [9] came out at 32 µg/mL (≈ 38.9 µM); in test [10] it was 8 µg/mL (≈ 9.72 µM). Moreover, in [1], the zone of inhibition at 30 µg/disc was 25 mm. In [6], this molecule had an IC50 of 0.08 µM.
As to `C=CCCCc1cc(O)c(C(=O)CCCCCCC(=O)O)c(=O)o1`, in [1], the “diameter of the inhibition zone (DIZ)” value was “inactive”.
Same read-out and setting: in the case of `CCCCCCCCC(=O)c1c(O)cc(CCCCCC(=O)O)oc1=O` it was “Active”.
For the molecule `C=CCCCc1cc(O)c(C(=O)CCCCCCC(=O)Nc2c3sscc-3[nH]c2=O)c(=O)o1`, the zone of inhibition at 30 µg/disc in test [1] was 10 mm.
Take `Cc1cc(O)c(C(=O)CCCCCCCC(=O)Nc2c3sscc-3[nH]c2=O)c(=O)o1`: the MIC in test [2] was 1 µg/mL (≈ 2.22 µM); in test [3], at least 256 µg/mL; in test [4], 4 µg/mL (≈ 8.88 µM); in test [5], 4 µg/mL (≈ 8.88 µM); in [7], 16 µg/mL (≈ 35.5 µM); in [8], at least 256 µg/mL. Moreover, the results for the MIC in [9] and in test [10] were 128 µg/mL (≈ 284 µM) and at least 256 µg/mL, respectively. In addition, the zone of inhibition at 30 µg/disc in test [1] was 15 mm. Also, half-maximal inhibition in [6] (IC50) required 14 µM.
With `CCCCCCCCC(=O)c1c(O)cc(C)oc1=O`, the MIC in test [2] was determined as 2 µg/mL (≈ 7.51 µM); in test [3], 128 µg/mL (≈ 481 µM); in [4], 8 µg/mL (≈ 30 µM); in test [5] it was 4 µg/mL (≈ 15 µM); in [7], 8 µg/mL (≈ 30 µM); in test [8], 64 µg/mL (≈ 240 µM). The MIC in test [9] and in test [10] was 128 µg/mL (≈ 481 µM) in each case. The zone of inhibition at 30 µg/disc in test [1] worked out at 12 mm. Moreover, the IC50 in [6] was over 2000 µM.
In the case of `Cc1cc(O)c(C(=O)NCCCCCCC(=O)O)c(=O)o1`, the “diameter of the inhibition zone (DIZ)” value in test [1] is “inactive”.
Turning to `CCC(=O)c1c(O)cc(C)oc1=O`, the “diameter of the inhibition zone (DIZ)” value in test [1] was “inactive”.
Same read-out and setting: to `Cc1cc(O)c(C(=O)CCCCCCCC(=O)N2CCCCC2)c(=O)o1` belongs “inactive”; to `CCC(=O)c1c(O)cc(CCCC(=O)Nc2c3sscc-3[nH]c2=O)oc1=O`, “inactive”; to `Cc1cc(O)c(C(=O)CCCCCCC(=O)O)c(=O)o1`, “inactive”.
Turning to `Cc1cc(O)c(C(=O)CCCCCCC(=O)NC2=C3SS(=O)(=O)C=C3NC2=O)c(=O)o1`, the “diameter of the inhibition zone (DIZ)” value in test [1] is “inactive”.
The molecule `CCCC/C(C)=C/C=C(\C)C(=O)c1c(O)cc([C@H](C)CC/C=C/NC(=O)OC)oc1=O` [MYXOPYRONIN B] yielded a 50% inhibitory concentration (IC50) in test [6] of 24 µM.
Turning to `Cc1cc(O)c(C(=O)CCCCCCC(=O)Nc2c3sscc-3[nH]c2=O)c(=O)o1`, the zone of inhibition at 30 µg/disc in test [1] worked out at 11 mm.
Regarding `CCCC/C(C)=C/C=C(\C)C(=O)c1c(O)cc(C(C)CC/C=C/NC(=O)OC)oc1=O` (racemic), in [1], the “diameter of the inhibition zone (DIZ)” value is “Active”.
Turning to `O=C(CCCCCCCO)Nc1c2sscc-2[nH]c1=O`, the zone of inhibition at 30 µg/disc in test [1] came to 9 mm.
The same measure, in the same setting: in the case of `CCCCCCCCC(=O)c1c(O)cc(CCCCCC(=O)Nc2c3sscc-3[nH]c2=O)oc1=O` it was 9 mm.
For `Cc1cc(O)c(C(=O)CCCCC(=O)Nc2c3sscc-3[nH]c2=O)c(=O)o1`, the MIC in test [2] came out at 8 µg/mL (≈ 19.6 µM); in test [3] it was 128 µg/mL (≈ 313 µM); in test [4] it was 64 µg/mL (≈ 157 µM); in [5], 16 µg/mL (≈ 39.2 µM); in test [7] it was 64 µg/mL (≈ 157 µM); in test [8] it was 128 µg/mL (≈ 313 µM). The minimum inhibitory concentration (MIC) in test [9] was determined as 64 µg/mL (≈ 157 µM); in test [10] it was 128 µg/mL (≈ 313 µM). Besides, the zone of inhibition at 30 µg/disc in test [1] turned out to be 14 mm. This molecule also gave an IC50 in [6] of over 2000 µM.
